pIC50: −log10 of the molar value. Calls of active or inactive are those of the source.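 The calls were made as follows: active = compounds blocking at least half of the virus-caused cell damage; inactive = the rest.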
system: HEp-2 RSV Long CPE, luminescence viability; assay: RSV cytopathic effect inhibition in HEp-2 cells, dose response, cell-based, RSV Long, luminescence viability, purified and synthesized compounds (AID 488972)
How it was run: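 Material: HEp-2 cells infected with RSV strain Long; also added: RSV strain Long at MOI 0.45; incubation: 6 days at 37 °C; detection: luminescence-based measurement of viral cytopathic effect; measure: % CPE inhibition and constrained 4-parameter IC50; benchmarks: cell-only and virus-only wells; replication: triplicate wells per dose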

For `Cc1ccc(NC(=O)[C@H]2CCCN2S(=O)(=O)c2cccc3cccnc23)c(C)c1`, which IC50 is on record?
The IC50 was > 50 µM (inactive).

With `Cc1ccc(NC(=O)C2CCCN2S(=O)(=O)c2cccc3cccnc23)c(C)c1` (stereo unspecified) as the molecule, how does the pIC50 read?
Its pIC50 is 4.88.

`Cc1csc(NC(=O)c2cccnc2)n1` was tested. Which IC50 did it give?
Its IC50 is > 50 µM (inactive).

For `Cc1ccc(NC(=O)C(C)NS(=O)(=O)c2cccc3cccnc23)c(C)c1` (stereo unspecified), which IC50 is on record?
The IC50 was > 50 µM (inactive).

How did the IC50 turn out when `Cc1ccc(NC(=O)C2CCCN2C(=O)c2cccc3cccnc23)c(C)c1` (stereo unspecified) was run?
The IC50 was > 50 µM (inactive).

`CSc1ncccc1C(=O)Nc1nc(C(C)(C)C)cs1` was tested. Which pIC50 did it give?
Its pIC50 is 4.79.

`CC(C)(C)c1csc(NC(=O)c2cccnc2)n1` was tested. Which IC50 did it give?
Its IC50 is > 50 µM (inactive).

For `Cc1ccc(NC(=O)C2CCCN2C(=O)c2ccccc2)c(C)c1` (stereo unspecified), which IC50 is on record?
The IC50 was > 50 µM (inactive).

With `Cc1ccc(NC(=O)C2CCCN2Cc2cccc3cccnc23)c(C)c1` (stereo unspecified) as the molecule, how does the IC50 read?
Its IC50 is > 50 µM (inactive).

How did the IC50 turn out when `Cc1ccc(NC(=O)C2CCCN2S(=O)(=O)c2ccccc2)c(C)c1` (stereo unspecified) was run?
The IC50 was > 50 µM (inactive).

How did the IC50 turn out when `Cc1ccc(NC(=O)C2CCCN2S(=O)(=O)c2cccc3cc(C)cnc23)c(C)c1` (stereo unspecified) was run?
Its IC50 is > 50 µM (inactive).

`Cc1ccc(NC(=O)C2CCCN2S(C)(=O)=O)c(C)c1` (stereo unspecified) was tested. Which IC50 did it give?
The IC50 was > 50 µM (inactive).

For `Cc1ccc(NC(=O)C2CCCN2S(=O)(=O)c2cccc3cnccc23)c(C)c1` (stereo unspecified), which IC50 is on record?
The IC50 was > 50 µM (inactive).

How did the IC50 turn out when `CSc1ncccc1C(=O)Nc1nc(C)cs1` was run?
The IC50 was > 50 µM (inactive).

With `Cc1ccc(NC(=O)CN(C)S(=O)(=O)c2cccc3cccnc23)c(C)c1` as the molecule, how does the IC50 read?
Its IC50 is > 50 µM (inactive).

`Cc1ccc(NC(=O)C2CCCN2Cc2ccccc2)c(C)c1` (stereo unspecified) was tested. Which IC50 did it give?
The IC50 was > 50 µM (inactive).

With `Cc1ccc(NC(=O)[C@@H]2CCCN2S(=O)(=O)c2cccc3cccnc23)c(C)c1` as the molecule, how does the pIC50 read?
The pIC50 was 5.11.

With `Cc1ccc(NC(=O)C2CCCN2S(=O)(=O)c2cccc3ccccc23)c(C)c1` (stereo unspecified) as the molecule, how does the IC50 read?
The IC50 was > 50 µM (inactive).

With `Cc1ccc(NC(=O)C2CCCN2S(=O)(=O)c2ccc3ncccc3c2)c(C)c1` (stereo unspecified) as the molecule, how does the IC50 read?
The IC50 was > 50 µM (inactive).

Which IC50 does the source give for `Cc1ccc(NC(=O)CNS(=O)(=O)c2cccc3cccnc23)c(C)c1` here?
The IC50 was > 50 µM (inactive).

With `O=C(Nc1ccc(C(F)(F)F)cc1[N+](=O)[O-])O[C@H]1[C@H](Cc2ccccc2)NS(=O)(=O)[C@H]2C[C@@H]3C=C[C@]12O3` as the molecule, how does the IC50 read?
The IC50 was > 50 µM (inactive).
